Experimental data gathered from unrelated publications.
Compare with care: the assays were run in different laboratories.
Effect on: cell growth or viability

| Compound | cell line | method | time | IC50 |
| --- | --- | --- | --- | --- |
| Clc1ccc2c(NCCN(Cc3ccccn3)Cc3ccccn3)ccnc2c1 | CHO | MTT | – | > 240000 nM |
| NCCOc1cc(C(=O)Nc2cc(OCCN)c3ccccc3n2)nc(C(=O)Nc2cc(OCCN)c3ccccc3n2)c1 | HT-1080 | ATP luminescence | 72 h | 600 nM |
| C[C@H](NC(=O)c1cccc2ccccc12)C(=O)Nc1ccccc1Oc1ccccc1 | SH-SY5Y | – | – | 4000 nM |
| Clc1ccc2c(NCCNCc3ccccn3)ccnc2c1 | CHO | MTT | – | 144000 nM |
| Cc1ccc2nc(Cl)c(C=C3C(=O)Nc4ccccc43)cc2c1 | CHO | MTT | 72 h | 80000 nM |
| NCCOc1cc(C(=O)Nc2cc(OCCN3CCCC3)c3ccccc3n2)nc(C(=O)Nc2cc(OCCN3CCCC3)c3ccccc3n2)c1 | HT-1080 | ATP luminescence | 72 h | 200 nM |
| Cc1cc(C)cc(COc2cc3c(cc2OCc2cc(C)cc(C)c2)[C@H]2C[C@](O)(Cc4cn(Cc5ccc(S(C)(=O)=O)cc5)nn4)C[C@H](C)N2CC3)c1 | GES1 | MTT | 48 h | 2050 nM |
| COc1cccc2c1C(=O)c1c(O)c3c(c(O)c1C2=O)C[C@@](O)(C(=O)CO)C[C@@H]3O[C@H]1C[C@H](N)[C@H](O)[C@H](C)O1 | A 172 | WST-1 | 72 h | 40 nM |
| C=CC(=O)Nc1ccc(CCn2cc(C[C@@]3(O)C[C@@H]4c5cc(OCc6cc(C)cc(C)c6)c(OCc6cc(C)cc(C)c6)cc5CCN4[C@@H](C)C3)nn2)cc1 | GES1 | MTT | 48 h | 730 nM |
| NCCCOc1cc(NC(=O)c2cccc(C(=O)Nc3cc(OCCCN)c4ccccc4n3)n2)nc2ccccc12 | HT-1080 | ATP luminescence | 72 h | 1100 nM |
| COc1c(C)c(OS(=O)(=O)c2ccc3ccccc3c2)c(C)c(OS(=O)(=O)c2ccc3ccccc3c2)c1C(=O)/C=C/c1ccccc1 | SH-SY5Y | SRB | 72 h | > 50000 nM |
| COc1cc(C(=O)Nc2cc(OC)c3ccccc3n2)nc(C(=O)Nc2cc(OC)c3ccccc3n2)c1 | HT-1080 | ATP luminescence | 72 h | > 40000 nM |
| O=C(NCc1ccc(CO)cc1)c1c[nH]c2ccc(Cl)cc12 | T24 | MTT | – | 17000 nM |
| COc1c(C)c(OC)c2c(c1C)OC(c1ccccc1)CC2=O (centres unmarked) | SH-SY5Y | SRB | 72 h | > 50000 nM |
| CC(=O)O[C@H]1C(=O)[C@@]2(C)[C@H]([C@H](OC(=O)c3ccccc3)[C@]3(O)C[C@H](OC(=O)[C@H](O)[C@@H](NC(=O)c4ccccc4)c4ccccc4)C(C)=C1C3(C)C)[C@]1(OC(C)=O)CO[C@@H]1C[C@@H]2O | HCC1937 | ATP luminescence | 72 h | > 2500 nM |
| COc1cc(Nc2nccc(-c3cnn4nc(OC)ccc34)n2)cc(C(F)(F)F)c1 | SK-N-MC | ATP luminescence | – | 130 nM |

| Compound | cell line | method | time | IC50 |
| --- | --- | --- | --- | --- |
| CN1C(=O)c2cc(C(N)=O)nc3c(N)c(Cl)c(N)c1c23 | HCC4017 | – | – | 15900 nM |
| O=C(O)c1ccc(NC(=O)c2cc3cc(Cl)ccc3[nH]2)cc1 | T24 | MTT | – | 15000 nM |
| O=C(Nc1cc(OCCN2CCCC2)c2ccccc2n1)c1cc(Cl)cc(C(=O)Nc2cc(OCCN3CCCC3)c3ccccc3n2)n1 | HT-1080 | ATP luminescence | 72 h | 3400 nM |
| CCN(CC)CCNC(=O)c1c(C)[nH]c(/C=C2\C(=O)Nc3ccc(F)cc32)c1C | IEC-6 | – | 72 h | 3060 nM |
| CCN1CCN(c2ccc(Nc3cc(N(C)C(=O)Nc4c(Cl)c(OC)cc(OC)c4Cl)ncn3)cc2)CC1 | SNU-16 | ATP luminescence | 96 h | 9.31 nM |
| CCCCN(Cc1ccc(C(=O)NO)cc1)C(=O)Nc1ccccc1 | SUP-B15 | ATP luminescence | 72 h | 8660 nM |
| O=[N+]([O-])c1ccc(NC(=S)NN=Cc2ccccn2)cc1 | BHK | SRB | 48 h | 54800 nM |
| CN(C)CCCOc1cc(NC(=O)c2cc(Cl)cc(C(=O)Nc3cc(OCCCN(C)C)c4ccccc4n3)n2)nc2ccccc12 | HT-1080 | ATP luminescence | 72 h | 1800 nM |
| C=C(C)C(=O)Nc1ccc(-c2c(-c3ccc(Oc4nccc(C)n4)c(F)c3)c3c(N)ncnc3n2C)cc1 | NCI-H716 | ATP luminescence | 96 h | 2.09 nM |
| CCCON(Cc1ccc(C(=O)NO)cc1)C(=O)Nc1ccc(N(C)C)cc1 | SUP-B15 | ATP luminescence | 72 h | 6620 nM |
| O=C1Nc2ccccc2C1=Cc1cc2cc(Cl)ccc2nc1Cl | CHO | MTT | 72 h | 38500 nM |
| CCN1C(=O)N(c2c(F)c(OC)cc(OC)c2F)Cc2cnc3[nH]c(CN4CCOCC4)cc3c21 | NCI-H716 | ATP luminescence | 96 h | 1.71 nM |
| NCCOc1cc(NC(=O)c2cc(OCc3ccc(F)cc3)cc(C(=O)Nc3cc(OCCN)c4ccccc4n3)n2)nc2ccccc12 | HT-1080 | ATP luminescence | 72 h | 1600 nM |
| CC(C)/N=C1\c2cc(C(N)=O)nc3c(N)c(Cl)c(N)c(c23)N1C | HCC4017 | – | – | 480 nM |
| C#CCOc1cc(C(=O)Nc2cc(OCCCN)c3ccccc3n2)nc(C(=O)Nc2cc(OCCCN)c3ccccc3n2)c1 | HT-1080 | ATP luminescence | 72 h | 2600 nM |
| CC(C)C[C@H](NC(=O)[C@H](Cc1ccccc1)NC(=O)c1cnccn1)B(O)O | SK-N-MC | ATP luminescence | – | 7.8 nM |
